Source: PubChem (several laboratories)
The list is not random: actives were taken first. Their share in the collection is about 1%.
Hsp70 activator: transcriptional activators of Hsp70. activation, % at 10 µM. HeLa Hsp70 promoter luciferase reporter, luminescence; scaled: vehicle 0, proteasome-inhibitor control 100%. 200,000 tested, 0.04% active;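 active means activation above the mean across all tested compounds plus 3 SD, cutoff set per campaign, cut at about 5.5% in these data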;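 further: 100% = MG132 at 30 µM as the positive control and 0% = DMSO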
MT stabilizer: microtubule stabilization, imaging screen | HeLa tubulin immunostaining HCS, 24 h; share of cells brighter than vehicle mean+2SD | % tubulin-high responders, % at 10 µM | 200,000 tested, 0.83% active | AID 2205;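 active means plate Z-score above 3 for both tubulin-high and condensed-nucleus cell shares, with cell loss under 80%, at 10 µM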;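 further: anti alpha tubulin signal scored within the nucleus-defined area of each cell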
TLR4 MyD88 comp: inhibitors of human TLR4-MyD88 binding; O00206+Q99836; HeLa CL3-4 TLR4/MyD88 BLA complementation, FRET ratio; inhibition, % at 8.4 µM; 200,000 tested, 0.18% active; in the data active means inhibition above about 25%;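 further: 0% = vehicle and 100% = reference inhibitor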
bCat nuc transl: beta-catenin nuclear translocation modulation; HeLa beta-catenin nuclear translocation, immunofluorescence imaging; nuclear translocation activity, % at 5 µM; 190,000 tested, 0.3% active;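 active means nuclear translocation activity above 50% at 5 µM, with a well cell count of 50 or more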;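 further: per-cell ratio of nuclear to cytoplasmic median beta-catenin stain intensity; plate controls were DMSO negative control for no effect and GSK-3 inhibitor IX positive control for full effect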
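System: HeLa cells, endogenous beta-catenin; compound dosing: 5 µM primary single dose, 0.1% DMSO, 0.02–20 µM confirmation series; incubation: 24 h compound exposure at 37°C, 5% CO2; signal: beta-catenin immunofluorescence imaging with DAPI; evaluation: % activation, nuclear-to-cytoplasmic median beta-catenin signal ratio per cell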
TLR9-MyD88 block: blocks human TLR9 binding to MyD88 | Q9NR96+Q99836 | CHO BLA complementation TLR9-MyD88, CCF4 FRET ratio | inhibition, % at 4.98 µM | 340,000 tested, 0.21% active;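 active means inhibition above the mean over all tested compounds plus 3 SD, cut at about 21% in these data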;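 further: 0% = DMSO only wells and 100% = clavulanate BLA inhibitor control wells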
NOD2 RIPK2 PPI: NOD2-RIPK2 protein interaction inhibition; O43353; CHO BLA complementation NOD2-RIPK2, CCF4 ratio; inhibition, % at 4.98 µM; 360,000 tested, 0.38% active; AID 624267; in the data active means inhibition above about 21%;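 further: 0% = vehicle only and 100% = reference blocker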
* hit, by the source's call; . = no result shown.

SMILES | Hsp70 activator | MT stabilizer | TLR4 MyD88 comp | bCat nuc transl | TLR9-MyD88 block | NOD2 RIPK2 PPI
CC[C@H](C)/C=C(C)/C=C/c1cc2c(cn1)C(=O)[C@@](C)(OC(C)=O)C(O)=C2Cl | . | . | . | . | . | -17
COc1ccc(C(O)c2ncc(-c3ccccc3C)[nH]2)cc1 (stereo unspecified) | . | . | . | . | . | -15
O=C1C2CCCCN2C(=O)N1CCCCN1CCN(c2cccc(Br)c2)CC1 (stereo unspecified) | . | . | . | . | 0 | 1
CCCCC(=NCCc1c(C)[nH]c2ccc(OC)cc12)C1=C(O)CC(c2ccccc2)CC1=O (stereo unspecified) | 0 | 17* | 12 | 17 | 9 | -2
Cc1ccc(S(=O)(=O)Nc2ccc3c4c(cccc24)CC3)c(C)c1 | 0 | 42* | -42 | . | 7 | 5
Cc1ccccc1-n1c(SCC(=O)N/N=C/c2sccc2C)nc2ccccc2c1=O | 0 | 14* | -5 | 0 | -3 | -1
O=C(Nc1cccc2cccnc12)c1csc([C@@H]2O[C@H](CO)[C@H](O)[C@H](O)[C@H]2O)n1 | . | . | . | . | . | -45
Cc1ccc(-n2cnc3cc(NCc4cccs4)ccc32)cc1 | 0 | 1 | -14 | -1 | 4 | -3
COc1ccc(S(=O)(=O)N(C(=O)c2ccncc2)c2ccc3oc4c(c3c2)CCCC4)cc1 | 0 | 22* | -1 | -1 | -17 | 1
Nc1nn(-c2ccccc2)c(N)c1N=Nc1ccc2c(c1)OCO2 | 0 | 25* | -7 | 78* | -1 | -2
CCOC(=O)c1[nH]c(C)c(C(=O)Nc2ccccc2C)c1C | 0 | 31* | -2 | 43 | -6 | 1
Cc1[nH]c(=O)c(C(=O)/C=C/c2ccccc2F)c2c1CCCC2 | 1 | 23 | -9 | 3 | 6 | 23*
Cc1ccc(C(=O)c2cc([N+](=O)[O-])ccc2N2CCCCC2)c(C)c1 | 0 | 6 | 8 | 59* | 3 | 15
O=S(=O)(c1ccc(NC(=S)NN=Cc2ccccc2O)cc1)N1CCCCC1 | . | . | . | . | 2 | 1
Cc1cc(SCC(=O)c2cccc([N+](=O)[O-])c2)nc(=O)[nH]1 | . | . | . | . | 0 | -7
O=C1CCC(C(=O)N2CCSCC2)CN1Cc1cccc(C(F)(F)F)c1 (stereo unspecified) | . | . | . | . | 4 | -2
CCOC(=O)C(C)Oc1cccc2c(=O)n(CC(=O)NCc3ccccc3)ccc12 (stereo unspecified) | . | . | . | 51* | -8 | 13
CCN(CC)C(=O)CSc1nc(-c2cccs2)cc(-c2cccs2)c1C#N | 0 | 3 | 14 | 10 | -7 | -7
COc1cccc2sc(Nc3nc(-c4cc5ccccc5oc4=O)cs3)nc12 | 0 | 18* | -6 | 122* | -5 | 3
Cc1c(C(=O)N/N=C/c2ccccc2)[nH]c2ccc(Cl)cc12 | 0 | 13 | 5 | 56* | 5 | 3
O=C(CN1CCN(S(=O)(=O)c2cc(C(F)(F)F)ccc2Cl)CC1)N1CCc2ccccc2C1 | . | . | . | . | 1 | 4
O=C(c1ccncc1)N(c1ccc2oc3c(c2c1)CCCC3)S(=O)(=O)c1cccc([N+](=O)[O-])c1 | 0 | 3 | -2 | 0 | 0 | 10
CCOC(=O)c1c(C)c(C(=O)Nc2ccc(N(C)C)cc2)c(C)n1CC | 0 | 13* | -5 | -4 | 4 | -16
Brc1ccc2c(c1)C(C1=NCCN1)c1ccccc1CS2 (stereo unspecified) | 0 | 24 | 1 | 51* | 4 | 5
CCC1CCCCN1CC(=O)Nc1cc(C)nn1-c1nc(C)cc(C)n1 (stereo unspecified) | 0 | 53* | -9 | 1 | -8 | -3
C=CCOC(=O)C1=C(C)NC(SC)=C(C#N)C1c1cccs1 (stereo unspecified) | 0 | 38* | -4 | 39 | -1 | -6
OC(CNCc1ccc(-c2ccccc2)cc1)c1ccccc1 (stereo unspecified) | 0 | 3 | -3 | 68* | 1 | 7
COc1ccc(OC)c(CNS(=O)(=O)c2cc(CN3C(=O)c4cccnc4C3=O)ccc2OC)c1 | . | . | . | . | 2 | 10
COc1ccc2ncccc2c1Cc1c(OC)ccc2ncccc12 | . | . | . | . | -3 | 4
